Reference: publication PMC5909973 (ChemMedChem, 2017)

Key:
human FPR2 [1] = target: T1, human FPR2 (Homo sapiens, UniProt P25090); experiment: Ca2+ mobilization; type: cell-based; conditions: for Ca+2 mobilization FPR2-HL60 efficacy: normalized to 5 nM WKYMVM = 100%
T1 sequence (P25090 1-351): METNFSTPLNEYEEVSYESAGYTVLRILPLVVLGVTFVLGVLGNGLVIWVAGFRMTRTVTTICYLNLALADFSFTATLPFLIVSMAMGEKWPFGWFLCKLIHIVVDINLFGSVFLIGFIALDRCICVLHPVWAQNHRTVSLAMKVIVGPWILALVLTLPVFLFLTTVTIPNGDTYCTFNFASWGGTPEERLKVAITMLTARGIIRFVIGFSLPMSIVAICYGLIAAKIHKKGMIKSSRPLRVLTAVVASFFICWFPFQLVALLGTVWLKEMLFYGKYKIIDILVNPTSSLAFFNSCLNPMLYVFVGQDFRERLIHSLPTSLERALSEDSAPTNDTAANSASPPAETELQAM
Outline: (§1)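 FPR1- or FPR2-stably transfected HL-60 cells were kept in RPMI 1640 with 10% FCS and G418. Cells were loaded with Fluo-4 AM (1.25 µg/mL final) for 30 min at 37 °C in the dark, then put in HBSS with Ca²⁺/Mg²⁺ at 2×10⁵ cells/well. After test compound addition, fluorescence (ex 485/em 538 nm) was read every 5 s for 240 s at room temperature. Peak change over baseline was normalized to 5 nM fMLF (FPR1) or 5 nM WKYMVM (FPR2). Runs were in triplicate, with EC50 from nonlinear regression of 5–6 points.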

human FPR1 [2] = target: T2, human FPR1 (Homo sapiens, UniProt P21462); experiment: Ca2+ mobilization; type: cell-based; conditions: for Ca+2 mobilization FPR1-HL60 efficacy: normalized to 5 nM fMLF = 100%
T2 sequence (P21462 1-350): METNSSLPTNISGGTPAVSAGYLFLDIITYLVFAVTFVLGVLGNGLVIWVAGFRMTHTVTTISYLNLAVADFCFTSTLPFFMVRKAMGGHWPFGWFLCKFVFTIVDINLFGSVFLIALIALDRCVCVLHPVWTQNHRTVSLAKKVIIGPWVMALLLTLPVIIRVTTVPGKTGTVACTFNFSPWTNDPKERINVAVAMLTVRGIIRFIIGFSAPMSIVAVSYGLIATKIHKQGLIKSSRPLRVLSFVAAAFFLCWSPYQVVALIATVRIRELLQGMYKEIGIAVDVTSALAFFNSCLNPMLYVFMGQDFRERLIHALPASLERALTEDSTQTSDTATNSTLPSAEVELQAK
Outline: as §1

human FPR2 [3] = target: T1, human FPR2; type: cell-based; conditions: for Ca+2 mobilization FPR2-HL60 max. inhibition: desensitization, pretreatment, then WKYMVM 5 nM
Outline: (§2)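 Fluo-4-loaded transfected HL-60 cells in HBSS⁺ were pretreated with DMSO vehicle or graded test compound concentrations while Ca²⁺ flux was monitored. The same wells were then challenged with 5 nM fMLF (FPR1 cells) or 5 nM WKYMVM (FPR2 cells). The second Ca²⁺ response (ex 485/em 538 nm, every 5 s for 240 s, room temperature) was taken as the measure of desensitization. Each compound was run in triplicate, with dose-response curves fitted by nonlinear regression.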

human FPR1 [4] = target: T2, human FPR1; experiment: Desensitization: inhibition of fMLF-induced Ca2+ mobilization in FPR1-HL60 cells; type: cell-based
Outline: as §2

N9 cells = experiment: MTT cytotoxicity assay in N9 cells; type: cell-based; conditions: Mus musculus, N9, 24 h, read-out: MTT EC50
Outline: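 Murine N9 microglia were grown in IMDM with 5% FBS and 2 mM glutamine at 37 °C in 5% CO₂, and seeded at 20,000 cells/well. Next day, test compound was added at 5–6 concentrations (10⁻⁸–10⁻⁴ M) in triplicate, with a DMSO vehicle control. After 24 h, MTT (0.5 mg/mL) was added for 3–4 h at 37 °C. Formazan was dissolved in DMSO/EtOH 1:1 and read at 570 and 630 nm. EC50 came from a nonlinear fit of percent absorbance change against log concentration.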

[5] = tested on: mouse microglial N9 cells; experiment: ROS production in LPS-stimulated N9 cells; type: cell-based; conditions: for reduction in cellular ROS level (dose dependence): N9 cells stimulated with LPS, 0.1 and 1 μM; for reduction in ROS production: N9 cells, 24 h co-incubation with LPS, compound 0.1 μM, p<0.05
Outline: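 N9 microglia seeded at 25,000 cells/well; after 3–4 h, LPS 300 ng/mL added alone or with test compound (0.1 or 1 μM), then 24 h at 37 °C. H2DCF-DA (10 μM final) added for 30 min, wells washed 3× in ice-cold PBS, read in saline at ex 480/em 520 nm. Increase over basal fluorescence; mean ± standard error, ≥3 biological replicates; one-way ANOVA with paired two-tailed t-tests, p<0.05.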

[6] = ROS scavenging in cell-free non-enzymatic O2·−-generating system; conditions: concentrations up to 20 μM; data not shown
Outline: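 Superoxide generated non-enzymatically from phenazine methosulfate plus NADH in 0.05 M phosphate buffer, pH 7.5, with or without test compound. Detection by NBT reduction to monoformazan, followed at 560 nm and 25 °C on a plate spectrophotometer. The rate of absorbance change was taken as the read-out.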

FPR2 [7] = conditions: read-out: FPR2 desensitization IC50; cited from earlier work
FPR2 [8] = conditions: read-out: Ki value at FPR2; cited from earlier work
FPR2 [9] = conditions: cited from earlier work
FPR2 [10] = conditions: FPR2 agonist WKYMVm; cited from earlier work
ear edema = conditions: cited from earlier work

Ca+2 mobilization FPR2-HL60 efficacy (human FPR2 [1]) | Ca+2 mobilization FPR1-HL60 efficacy (human FPR1 [2]) | SMILES | Ca+2 mobilization FPR2-HL60 max. inhibition (human FPR2 [3]) | EC50 (N9 cells) | reduction in cellular ROS level (dose dependence) [5] | reduction in ROS production [5] | direct ROS scavenging activity [6] | also measured
140% | 110% | O=C(Nc1ccc(Br)cc1)N[C@H](Cc1ccc(O)cc1)C(=O)NC1CCCCNC1=O (stereo partly drawn) [(2R)-46, (2R)-2-[3-(4-Bromophenyl)ureido]-3-(4-hydroxyphenyl)-N-(2-oxoazepan-3-yl)propanamide] | 100% | > 100000 nM | dose-dependent reduction in cellular ROS level | statistically significant reduction in ROS production | none of the tested compounds demonstrated ROS scavenging activity | EC50 (human FPR2 [1]): 350 ± 120 nM; EC50 (human FPR1 [2]): 820 ± 370 nM; FPR2 desensitization / block of agonist-induced Ca2+ mobilization, in words (human FPR2 [3]; FPR2-HL60 cells, WKYMVM): able to induce desensitization; FPR1 desensitization / inhibition of fMLF-induced Ca2+ mobilization, in words (human FPR1 [4]; FPR1-HL60 cells, fMLF): able to induce FPR1 desensitization; Ca+2 mobilization FPR1-HL60 max. inhibition (human FPR1 [4]; desensitization, pretreatment, then fMLF 5 nM): 85%
– | – | CCCCOc1ccc(C(=O)NN2C(=O)c3ccccc3NC2c2ccc(OC)cc2)cc1 (stereo not drawn) [Quin C1, reference compound] | – | – | – | statistically significant reduction in ROS production | – | IC50 (FPR2 [7]): 40 nM
90% | 55% | COc1ccc(NC(=O)N[C@H](Cc2ccc(O)cc2)C(=O)NCC2(c3ccccc3)CC2)cc1 [(R)-25, (R)-3-(4-Hydroxyphenyl)-2-[3-(4-methoxyphenyl)ureido]-N-[(1-phenylcyclopropyl)methyl]propanamide] | 75% | > 100000 nM | dose-dependent reduction in cellular ROS level | statistically significant reduction in ROS production | none of the tested compounds demonstrated ROS scavenging activity | –
– | – | CCCCOc1ccc(C(=O)NN2C(=O)c3ccccc3NC2c2ccc(O)cc2)cc1 (stereo not drawn) [Compound 6, Quin C7] | – | – | – | – | – | Ki (FPR2 [8]): 6700 nM; inhibition of Ca2+ flux induced by WKYMVm (FPR2 [9]; FPR2 agonist WKYMVm): inhibited; activation of Ca2+ flux (FPR2 [9]; FPR2 transfected cells): did not activate Ca^2+ flux; inhibition of chemotaxis induced by WKYMVm (FPR2 [10]): inhibited; arachidonic acid-induced ear edema (ear edema): inhibited arachidonic acid-induced ear edema
– | – | N#Cc1ccc(C[C@@H](NC(=O)Nc2ccc(O)cc2)C(=O)NCC2(c3ccccc3)CC2)cc1 [(R)-24, (R)-3-(4-Cyanophenyl)-2-[3-(4-hydroxyphenyl)ureido]-N-[(1-phenylcyclopropyl)methyl]propanamide] | – | > 100000 nM | – | – | – | –
